Assay results taken from ChEMBL document CHEMBL1221230, “Inhibition of eukaryotic translation elongation by cycloheximide and lactimidomycin” (Nat Chem Biol, 2010).
Activity calls are given as the source filed them. No cut-off for these calls is given here. Numbered stars: 1 amine (or outer) side, 2 acyl side, 3 side chain; on linkers, the order of the positions; unused ones are H or OH. Bridge positions count the residues as written; N and C are the ends. Square brackets hold non-standard residues; d marks the D form. Peptide text beside a SMILES is read from it. I, II: the chains in the order shown. Actinocin(1to9) = Cc1c2oc3c(C)ccc(C(=O)[*:2])c3nc-2c(C(=O)[*:1])c(N)c1=O; NMeV = CN[C@H](C(=O)O)C(C)C; Sar = CNCC(=O)O

Tests used:
HeLa [1] = assay: Inhibition of transcriptional activity in human HeLa cells assessed as [3H]uridine utilization after 2 hrs by scintillation counting; format: functional, cell-based
Method in brief: (§1)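 HeLa cells incubated 2 h with varying compound concentrations plus [³⁵S]cysteine/methionine (translation) or [³H]uridine (transcription). Protein synthesis: scintillation counting of TCA-precipitated protein on PVDF membrane. Transcription: scintillation counting of nucleic acids bound to GF/C glass fibre filter.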

Saccharomyces cerevisiae [2] = assay: Fold resistance, ratio of IC50 for Saccharomyces cerevisiae BY724 expressing ribosomal protein cyh2 and harboring mutation in rpl28 to IC50 for Saccharomyces cerevisiae BY108; format: functional
Method in brief: (§2)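 Four isogenic S. cerevisiae strain pairs, each differing only by presence or absence of cyh2, exposed to varying compound concentrations; growth read by optical density; IC50 derived per strain, resistance as ratio between paired strains.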

Saccharomyces cerevisiae [3] = assay: Fold resistance, ratio of IC50 for Saccharomyces cerevisiae BY740 expressing ribosomal protein cyh2 and harboring mutation in rpl28 to IC50 for Saccharomyces cerevisiae […]; format: functional; method in brief: as §2
Saccharomyces cerevisiae [4] = assay: Antimicrobial activity against Saccharomyces cerevisiae BY686 expressing ribosomal protein cyh2 and harboring mutation in rpl28; format: functional, organism-based; method in brief: as §2
[5] = Effect on polyribosome profiling assessed as accumulation of 80S ribosomes after 15 mins by scintillation spectroscopy; format: functional
Method in brief: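 Capped [³²P]-labelled rabbit β-globin RNA incubated in rabbit reticulocyte lysate with compound for 15 min, then centrifuged through 10–35% sucrose gradient.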

[6] = molecular target: Elongation factor 2 (Homo sapiens) (UniProt P13639); assay: Inhibition of eEF2-mediated tRNA translocation assessed as induction of dipeptide accumulation by TLC
HeLa [7] = assay: Inhibition of protein synthesis in human HeLa cells assessed as [35S]cysteine/methionine utilization after 2 hrs by scintillation spectroscopy; format: functional, cell-based; method in brief: as §1
Saccharomyces cerevisiae [8] = assay: Fold resistance, ratio of IC50 Saccharomyces cerevisiae J407alpha expressing ribosomal protein cyh2 and harboring mutation in rpl28 to IC50 for Saccharomyces cerevisiae J47alpha; format: functional; method in brief: as §2
HEK-293T [9] = assay: Effect on polyribosome profiling in human HEK293T cells assessed as accumulation of 80S ribosomes at 100 uM after 30 mins by spectrophotometry; format: functional, cell-based
Method in brief: (§3)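 HEK 293T cells treated 30 min with compound, then lysed; lysates centrifuged through 15–45% sucrose gradient to give polysome profiles.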

Saccharomyces cerevisiae [10] = assay: Antimicrobial activity against Saccharomyces cerevisiae J47alpha; format: functional, organism-based; method in brief: as §2
Oryctolagus cuniculus = species: Oryctolagus cuniculus; assay: Inhibition of translational activity in rabbit reticulocyte assessed as occurrence of ribosomal arrest at start codon at 10 mM by toeprinting assay; format: functional
Method in brief: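 Labelled rabbit β-globin mRNA incubated in rabbit reticulocyte lysate with inhibitor; mixture centrifuged through sucrose gradient, 80S fractions taken to isolate stalled ribosomes; primer extended by AMV reverse transcriptase toward stalled ribosome to map arrest site.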

Saccharomyces cerevisiae [11] = assay: Antimicrobial activity against Saccharomyces cerevisiae JB503; format: functional, organism-based; method in brief: as §2
Saccharomyces cerevisiae [12] = assay: Antimicrobial activity against Saccharomyces cerevisiae J407alpha expressing ribosomal protein cyh2 and harboring mutation in rpl28; format: functional, organism-based; method in brief: as §2
[13] = Binding affinity to 60S ribosome E-site by footprinting assay
Method in brief: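 DMS footprinting of salt-washed 80S ribosomes preincubated 5 min at room temperature with compound, DMS then 5 min at 37°C; rRNA primer extension with AMV reverse transcriptase and [α-³²P]TTP, sequencing gel. For K_D, 300 μl volume at 50 or 100 nM ribosomes titrated with increasing compound.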

Saccharomyces cerevisiae [14] = assay: Antimicrobial activity against Saccharomyces cerevisiae BY740 expressing ribosomal protein cyh2 and harboring mutation in rpl28; format: functional, organism-based; method in brief: as §2
[15] = molecular target: T1, Elongation factor 1-alpha 1 (Homo sapiens) (UniProt P68104); assay: Inhibition of eEF1A-mediated tRNA binding to ternary complex at 200 uM after 10 mins by filtration binding assay
T1 sequence (whole entry): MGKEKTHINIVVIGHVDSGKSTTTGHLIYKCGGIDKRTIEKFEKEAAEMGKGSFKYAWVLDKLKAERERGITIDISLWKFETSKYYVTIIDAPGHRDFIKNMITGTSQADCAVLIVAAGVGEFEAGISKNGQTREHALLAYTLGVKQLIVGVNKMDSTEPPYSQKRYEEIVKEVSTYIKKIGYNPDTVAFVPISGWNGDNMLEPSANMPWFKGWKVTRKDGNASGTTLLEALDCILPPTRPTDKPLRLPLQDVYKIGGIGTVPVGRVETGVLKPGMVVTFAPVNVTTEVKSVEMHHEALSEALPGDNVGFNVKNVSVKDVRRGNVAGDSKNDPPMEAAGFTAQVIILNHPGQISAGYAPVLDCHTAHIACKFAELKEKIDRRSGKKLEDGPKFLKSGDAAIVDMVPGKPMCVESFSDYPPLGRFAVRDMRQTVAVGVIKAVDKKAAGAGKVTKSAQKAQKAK
Method in brief: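 Ribosomes (89 pmol) in 20 mM HEPES pH 7.4, 100 mM KCl, 10 mM MgCl₂, 1 mM DTT with 200 ng poly(U), 2.2 μg eEF1A, 150 μM GDPNP and 200 μM compound, before 10 pmol [¹⁴C]Phe-tRNA^Phe added; 10 min at 37°C; nitrocellulose filtration, scintillation counting.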

HEK-293T [16] = assay: Effect on polyribosome profiling in human HEK293T cells assessed as depletion of polysomes at 50 uM after 30 mins by spectrophotometry; format: functional, cell-based; method in brief: as §3
Saccharomyces cerevisiae [17] = assay: Antimicrobial activity against Saccharomyces cerevisiae JB281; format: functional, organism-based; method in brief: as §2
Saccharomyces cerevisiae [18] = assay: Fold resistance, ratio of IC50 for Saccharomyces cerevisiae BY686 expressing ribosomal protein cyh2 and harboring mutation in rpl28 to IC50 Saccharomyces cerevisiae JB503; format: functional; method in brief: as §2
[19] = molecular target: Elongation factor 2 (Homo sapiens) (UniProt P13639); assay: Inhibition of eEF2-mediated tRNA translocation assessed as inhibition of phenylalanyl puromycin formation
Method in brief: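 Set up as eEF1A binding assay but with GTP; 5 min at 37°C, compound added to 200 μM final, 5 min at room temperature, then eEF2, puromycin and GTP added; 10 min at 37°C; ethyl acetate-extractable phenylalanyl-puromycin counted by scintillation.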

[20] = molecular target: Elongation factor 2 (Homo sapiens) (UniProt P13639); assay: Inhibition of eEF2-mediated tRNA translocation assessed as decrease in tripeptide (Met-Phe-Phe) formation by TLC
HEK-293T [21] = assay: Effect on polyribosome profiling in human HEK293T cells assessed as depletion of polysomes at 100 uM after 30 mins by spectrophotometry; format: functional, cell-based; method in brief: as §3
Saccharomyces cerevisiae [22] = assay: Antimicrobial activity against Saccharomyces cerevisiae BY724 expressing ribosomal protein cyh2 and harboring mutation in rpl28; format: functional, organism-based; method in brief: as §2
[23] = Inhibition of [32P]deacetylated phe-tRNA binding to 60S ribosome E-site by footprinting assay
Saccharomyces cerevisiae [24] = assay: Antimicrobial activity against Saccharomyces cerevisiae BY108; format: functional, organism-based; method in brief: as §2
HeLa [25] = assay: Antiproliferative activity against human HeLa cells assessed as incorporation of [3H]thymidine in nuclear DNA at 2.5 uM after 24 hrs by scintillation counting; format: functional, cell-based
Method in brief: (§4)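 Each of three tumour cell lines incubated with compound at 2.5 μM for 24 h, then [³H]thymidine added to monitor DNA synthesis; initial proliferation screen.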

MDA-MB-231 = assay: Antiproliferative activity against human MDA-MB-231 cells assessed as incorporation of [3H]thymidine in nuclear DNA at 2.5 uM after 24 hrs by scintillation counting; format: functional, cell-based; method in brief: as §4
Jurkat = assay: Antiproliferative activity against human Jurkat cells assessed as incorporation of [3H]thymidine in nuclear DNA at 2.5 uM after 24 hrs by scintillation counting; format: functional, cell-based; method in brief: as §4
[26] = Inhibition of elF4A-mediated renilla luciferase translational activity at 200 to 2000 nM in presence of HCV IRES element
[27] = Inhibition of elF4A-mediated renilla luciferase translational activity at 100 to 200 nM in presence of HCV IRES element
[28] = Effect on peptidyl transfer assessed as [35S]methionyl-puromycin formation by TLC

## C[C@@H]1C[C@@H]([C@H](O)CC2CC(=O)NC(=O)C2)C(=O)[C@@H](C)C1 [CYCLOHEXIMIDE]
HeLa [1]
  IC50: 2880 nM
Saccharomyces cerevisiae [2]
  Ratio IC50: 77
Saccharomyces cerevisiae [3]
  Ratio IC50: 76.3
Saccharomyces cerevisiae [4]
  IC50: 7420 nM
[5]
  Activity: Active
[6]
  inhibition: Active
HeLa [7]
  IC50: 532 nM
  inhibition: Dose-dependent effect
Saccharomyces cerevisiae [8]
  Ratio IC50: 232.2
HEK-293T [9]
  Activity: inactive
Saccharomyces cerevisiae [10]
  IC50: 88 nM
Oryctolagus cuniculus
  inhibition: inactive
Saccharomyces cerevisiae [11]
  IC50: 32 nM
Saccharomyces cerevisiae [12]
  IC50: 20500 nM
[13]
  Activity: Dose-dependent effect
  Kd: 15000 nM
Saccharomyces cerevisiae [14]
  IC50: 17300 nM
[15]
  inhibition: inactive
HEK-293T [16]
  Activity: Active
Saccharomyces cerevisiae [17]
  IC50: 227 nM
Saccharomyces cerevisiae [18]
  Ratio IC50: 232.4
[19]
  inhibition: Active
[20]
  inhibition: Active
HEK-293T [21]
  Activity: inactive
Saccharomyces cerevisiae [22]
  IC50: 52100 nM
[23]
  inhibition: inactive
Saccharomyces cerevisiae [24]
  IC50: 675 nM

## CO[C@@H](/C=C/CC/C=C/C(=O)O)[C@@H](O)[C@H](C)[C@@H](O)/C(C)=C/[C@H](C)C(=O)CCCC1CC(=O)NC(=O)C1
HeLa [7]
  inhibition: inactive
HeLa [25]
  Activity: inactive
MDA-MB-231
  Activity: inactive
Jurkat
  Activity: inactive

## CO[C@H]1/C=C/CC/C=C/C(=O)O[C@H]([C@H](C)C(=O)CCCC2CC(=O)NC(=O)C2)/C(C)=C\[C@@H](C)[C@@H]1O
HeLa [7]
  inhibition: inactive
HeLa [25]
  Activity: inactive
MDA-MB-231
  Activity: inactive
Jurkat
  Activity: inactive

## CO[C@@H](/C=C/CC/C=C/C(=O)O)[C@@H](O)[C@H](C)/C=C(\C)[C@H](O)[C@H](C)C(=O)CCCC1CC(=O)NC(=O)C1
HeLa [25]
  Activity: inactive
MDA-MB-231
  Activity: inactive
Jurkat
  Activity: inactive

## CO[C@H]1/C=C/CC/C=C/C(=O)O[C@@H](/C(C)=C/[C@H](C)C(=O)/C=C/CC2CC(=O)NC(=O)C2)[C@@H](C)[C@@H]1O [DIDEHYDRO ISOMIGRASTATIN]
HeLa [1]
  IC50: > 10000 nM
HeLa [7]
  IC50: 1910 nM
HeLa [25]
  Activity: inactive
MDA-MB-231
  Activity: inactive
Jurkat
  Activity: inactive

## Cc1c2oc3c(C)ccc(C(=O)N[C@@H]4C(=O)N[C@H](C(C)C)C(=O)N5CCC[C@H]5C(=O)N(C)CC(=O)N(C)[C@@H](C(C)C)C(=O)O[C@@H]4C)c3nc-2c(C(=O)N[C@@H]2C(=O)N[C@H](C(C)C)C(=O)N3CCC[C@H]3C(=O)N(C)CC(=O)N(C)[C@@H](C(C)C)C(=O)O[C@@H]2C)c(N)c1=O [DACTINOMYCIN] (I: T[dV]P[Sar][NMeV] / II: T[dV]P[Sar][NMeV]; ester I:1-I:C, II:1-II:C; linker I:N-II:N via Actinocin(1to9))
HeLa [1]
  IC50: 262 nM
HeLa [7]
  IC50: 520 nM
  inhibition: Dose-dependent effect

## C/C(=C\[C@H](C)C(=O)C[C@H](O)CC1CC(=O)NC(=O)C1)[C@@H]1OC(=O)CCCC/C=C/C=C\[C@@H]1C [2H LACTIMIDOMYCIN K]
HeLa [1]
  IC50: > 10000 nM
HeLa [7]
  IC50: 98.5 nM
HeLa [25]
  Activity: inactive
MDA-MB-231
  Activity: inactive
Jurkat
  Activity: inactive

## CC(/C=C/C(C)=C/[C@@H]1Cc2nc(cs2)[C@@H](C)C[C@@H](N)CC(=O)O[C@@H](C)C/C(C)=C/C=C\C(=O)O1)=C\CN(C)C
[26]
  inhibition: Active
[27]
  inhibition: Active

## CSC[S@@+]([O-])CC(CO)NC(=O)/C=C/c1c(C)[nH]c(=O)[nH]c1=O (stereo not given in full)
[28]
  Activity: Active

## CO[C@H]1/C=C/CC/C=C/C(=O)O[C@@H](/C(C)=C/[C@H](C)C(=O)CCCC2CC(=O)NC(=O)C2)[C@@H](C)[C@@H]1O [ISOMIGRASTATIN]
HeLa [1]
  IC50: > 10000 nM
HeLa [7]
  IC50: 624 nM
  inhibition: Dose-dependent effect
HeLa [25]
  Activity: inactive
MDA-MB-231
  Activity: inactive
Jurkat
  Activity: inactive
